For experiment [1], the target named is T1, Glucocorticoid receptor (Homo sapiens, UniProt P04150).
T1 sequence (P04150 whole entry): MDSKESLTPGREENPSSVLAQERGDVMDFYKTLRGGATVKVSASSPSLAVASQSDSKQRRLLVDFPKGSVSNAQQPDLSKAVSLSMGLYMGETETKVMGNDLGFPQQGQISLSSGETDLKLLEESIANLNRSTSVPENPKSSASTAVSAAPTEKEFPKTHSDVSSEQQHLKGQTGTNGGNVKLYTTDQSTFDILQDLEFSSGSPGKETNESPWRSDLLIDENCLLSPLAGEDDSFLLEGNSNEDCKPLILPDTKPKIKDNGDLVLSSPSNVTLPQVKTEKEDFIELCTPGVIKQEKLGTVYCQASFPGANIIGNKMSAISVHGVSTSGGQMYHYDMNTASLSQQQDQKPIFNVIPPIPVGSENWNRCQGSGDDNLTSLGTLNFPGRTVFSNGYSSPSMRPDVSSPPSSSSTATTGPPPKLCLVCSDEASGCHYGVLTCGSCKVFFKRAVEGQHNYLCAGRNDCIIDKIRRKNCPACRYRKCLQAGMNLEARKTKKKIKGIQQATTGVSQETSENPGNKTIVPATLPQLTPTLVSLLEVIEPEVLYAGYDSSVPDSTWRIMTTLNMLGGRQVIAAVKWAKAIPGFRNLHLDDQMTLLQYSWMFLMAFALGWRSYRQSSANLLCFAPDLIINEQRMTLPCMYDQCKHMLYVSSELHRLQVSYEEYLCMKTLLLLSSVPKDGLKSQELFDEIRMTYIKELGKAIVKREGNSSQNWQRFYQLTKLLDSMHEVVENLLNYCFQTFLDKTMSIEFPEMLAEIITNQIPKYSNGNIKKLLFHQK
As to the kind of experiment: Displacement of FITC-dexamethasone from human recombinant glucocorticoid receptor alpha by fluorescence polarization assay. For orientation: In fluorescence polarisation assays a small probe gives low polarisation when free and higher when bound to something large.

Experiment [2] has as its target T1, Glucocorticoid receptor. The experiment in a line: Transrepression activity at GR in PMA-stimulated human A549 cells assessed as inhibition of AP1 response element-induced luciferase reporter gene activity. It counts as cell-based. On the technique in general: Reporter assays use an easily measured gene product as a stand-in for the process of interest.
A further experiment concerns the target T2, Progesterone receptor (Homo sapiens, UniProt P06401).
T2 sequence (P06401 whole entry): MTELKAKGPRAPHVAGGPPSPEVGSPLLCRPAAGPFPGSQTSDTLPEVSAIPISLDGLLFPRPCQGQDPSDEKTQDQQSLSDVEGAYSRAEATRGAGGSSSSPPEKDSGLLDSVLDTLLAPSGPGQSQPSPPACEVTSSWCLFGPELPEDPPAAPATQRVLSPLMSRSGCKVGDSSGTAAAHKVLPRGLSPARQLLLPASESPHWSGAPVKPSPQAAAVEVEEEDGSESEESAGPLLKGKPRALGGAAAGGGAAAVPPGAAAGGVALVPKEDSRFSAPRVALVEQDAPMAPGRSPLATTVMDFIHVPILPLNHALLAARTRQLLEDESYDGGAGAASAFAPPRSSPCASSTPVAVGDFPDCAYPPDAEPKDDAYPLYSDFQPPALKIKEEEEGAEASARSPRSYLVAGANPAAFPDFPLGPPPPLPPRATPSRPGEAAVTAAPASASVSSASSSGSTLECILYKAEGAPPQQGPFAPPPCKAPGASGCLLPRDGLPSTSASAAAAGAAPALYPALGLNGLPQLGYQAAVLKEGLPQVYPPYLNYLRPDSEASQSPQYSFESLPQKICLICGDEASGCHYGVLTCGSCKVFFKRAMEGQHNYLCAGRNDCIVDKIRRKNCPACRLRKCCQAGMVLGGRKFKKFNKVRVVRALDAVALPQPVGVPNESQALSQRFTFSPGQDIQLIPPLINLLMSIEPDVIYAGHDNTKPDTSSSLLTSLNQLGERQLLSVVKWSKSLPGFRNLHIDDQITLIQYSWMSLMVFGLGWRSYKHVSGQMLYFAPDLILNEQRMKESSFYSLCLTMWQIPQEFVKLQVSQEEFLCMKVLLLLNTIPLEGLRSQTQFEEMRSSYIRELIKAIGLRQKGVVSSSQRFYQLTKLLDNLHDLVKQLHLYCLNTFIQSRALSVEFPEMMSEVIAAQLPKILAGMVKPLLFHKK
As to the kind of experiment: Displacement of […] from progesterone receptor by fluorescence polarization assay. The method in brief:
(§1)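 Fluorescence polarization competition binding: the test compound competes with a fluorescently labelled ligand for binding to the full-length receptor or its ligand-binding domain. IC50 is fitted from the polarization signal with a four-parameter logistic equation. Ki is derived by Cheng–Prusoff, Ki = IC50/(1 + ligand concentration/Kd). Values are means of duplicate experiments.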

In another experiment the target is T3, Estrogen receptor (Homo sapiens, UniProt P03372).
T3 sequence (P03372 whole entry): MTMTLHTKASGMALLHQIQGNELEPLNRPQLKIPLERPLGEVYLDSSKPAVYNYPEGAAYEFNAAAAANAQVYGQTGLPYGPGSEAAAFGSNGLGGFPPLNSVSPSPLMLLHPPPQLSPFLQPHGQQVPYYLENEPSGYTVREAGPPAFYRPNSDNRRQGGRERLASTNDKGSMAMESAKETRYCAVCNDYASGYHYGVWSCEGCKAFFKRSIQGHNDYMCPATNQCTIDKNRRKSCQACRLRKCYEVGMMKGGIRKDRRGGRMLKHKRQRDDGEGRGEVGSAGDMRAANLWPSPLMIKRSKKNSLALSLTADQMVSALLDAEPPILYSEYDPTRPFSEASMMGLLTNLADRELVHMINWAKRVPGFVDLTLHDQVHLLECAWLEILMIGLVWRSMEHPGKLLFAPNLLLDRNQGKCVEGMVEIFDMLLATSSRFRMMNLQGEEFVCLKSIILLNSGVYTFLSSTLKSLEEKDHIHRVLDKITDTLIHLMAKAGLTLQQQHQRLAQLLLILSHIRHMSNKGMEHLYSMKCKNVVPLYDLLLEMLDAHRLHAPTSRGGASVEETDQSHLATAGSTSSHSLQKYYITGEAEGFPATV
As to the kind of experiment: Displacement of […] from estrogen receptor alpha by fluorescence polarization assay. In a few lines: as §1

For another experiment, the target named is T4, Androgen receptor (Homo sapiens, UniProt P10275).
T4 sequence (P10275 whole entry): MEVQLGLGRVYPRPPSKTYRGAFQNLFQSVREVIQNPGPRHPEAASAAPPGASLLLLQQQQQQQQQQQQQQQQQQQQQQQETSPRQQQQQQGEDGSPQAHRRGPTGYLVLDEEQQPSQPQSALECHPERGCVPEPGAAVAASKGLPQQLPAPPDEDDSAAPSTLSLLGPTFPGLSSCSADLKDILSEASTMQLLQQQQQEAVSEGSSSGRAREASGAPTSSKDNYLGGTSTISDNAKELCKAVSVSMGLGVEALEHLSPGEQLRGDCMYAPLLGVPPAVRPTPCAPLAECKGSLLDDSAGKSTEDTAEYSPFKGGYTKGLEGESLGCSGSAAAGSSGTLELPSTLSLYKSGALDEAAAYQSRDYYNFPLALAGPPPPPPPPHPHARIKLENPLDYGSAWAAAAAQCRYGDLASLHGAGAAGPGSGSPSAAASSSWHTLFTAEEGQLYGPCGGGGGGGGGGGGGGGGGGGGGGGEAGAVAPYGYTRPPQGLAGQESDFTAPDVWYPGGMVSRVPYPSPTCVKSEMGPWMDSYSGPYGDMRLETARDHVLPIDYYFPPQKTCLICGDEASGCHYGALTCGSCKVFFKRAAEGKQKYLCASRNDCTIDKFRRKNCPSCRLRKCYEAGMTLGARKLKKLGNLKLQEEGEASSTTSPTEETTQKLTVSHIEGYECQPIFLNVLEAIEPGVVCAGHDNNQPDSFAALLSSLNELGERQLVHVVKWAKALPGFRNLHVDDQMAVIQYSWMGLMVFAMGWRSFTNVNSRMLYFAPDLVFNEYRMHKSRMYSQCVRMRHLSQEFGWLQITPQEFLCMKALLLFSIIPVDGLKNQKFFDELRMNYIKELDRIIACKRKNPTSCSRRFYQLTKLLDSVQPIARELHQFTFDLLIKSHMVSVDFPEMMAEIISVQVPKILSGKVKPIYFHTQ
The experiment in a line: Displacement of fluorescently labeled ligand from androgen receptor by fluorescence polarization assay.

For experiment [3], the target named is T1, Glucocorticoid receptor. As to the kind of experiment: Transrepression activity at GR in IL-1-beta-stimulated human A549 cells assessed as inhibition of NF-kappaB-dependent E-selectin transcription by luciferase reporter gene assay. It counts as cell-based.
Experiment [4] has as its target T1, Glucocorticoid receptor. As to the kind of experiment: Agonist activity at GR ligand binding domain expressed in human NP1 cells assessed as glucocorticoid response element transactivation by GAL4 luciferase reporter gene assay. It counts as cell-based.
Experiment [5] is described as follows: Selectivity for human recombinant glucocorticoid receptor alpha over androgen receptor.
The nature of experiment [6]: Selectivity for human recombinant glucocorticoid receptor alpha over estrogen receptor alpha.
The target in experiment [7] is T5, Mineralocorticoid receptor (Homo sapiens) (UniProt P08235).
T5 sequence (whole entry): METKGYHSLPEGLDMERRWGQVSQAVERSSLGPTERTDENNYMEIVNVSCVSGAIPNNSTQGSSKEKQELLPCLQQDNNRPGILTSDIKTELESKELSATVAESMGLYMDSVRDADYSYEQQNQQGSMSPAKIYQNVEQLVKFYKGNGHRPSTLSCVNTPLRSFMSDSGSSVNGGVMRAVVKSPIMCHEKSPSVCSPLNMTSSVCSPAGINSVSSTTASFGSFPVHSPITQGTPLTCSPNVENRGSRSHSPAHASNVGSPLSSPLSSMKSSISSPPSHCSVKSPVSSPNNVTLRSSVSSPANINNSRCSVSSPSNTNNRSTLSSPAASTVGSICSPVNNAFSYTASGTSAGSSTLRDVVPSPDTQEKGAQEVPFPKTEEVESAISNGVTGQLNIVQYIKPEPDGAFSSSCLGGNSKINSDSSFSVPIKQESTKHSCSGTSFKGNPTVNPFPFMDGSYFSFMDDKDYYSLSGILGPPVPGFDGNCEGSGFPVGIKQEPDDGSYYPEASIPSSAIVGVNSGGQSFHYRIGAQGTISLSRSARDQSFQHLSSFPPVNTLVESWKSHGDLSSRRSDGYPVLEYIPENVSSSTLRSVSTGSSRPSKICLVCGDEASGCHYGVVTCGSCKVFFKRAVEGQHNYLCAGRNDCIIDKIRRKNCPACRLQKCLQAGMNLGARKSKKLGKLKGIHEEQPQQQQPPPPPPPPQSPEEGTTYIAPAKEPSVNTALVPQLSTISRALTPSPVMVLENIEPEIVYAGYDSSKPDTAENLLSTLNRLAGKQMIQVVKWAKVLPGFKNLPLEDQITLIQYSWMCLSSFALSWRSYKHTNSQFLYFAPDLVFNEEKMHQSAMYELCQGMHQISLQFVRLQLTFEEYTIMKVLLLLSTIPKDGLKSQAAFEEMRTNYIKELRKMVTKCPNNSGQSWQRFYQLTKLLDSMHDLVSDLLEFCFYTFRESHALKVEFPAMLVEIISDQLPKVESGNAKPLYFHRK
As to the kind of experiment: Antagonist activity at mineralocorticoid receptor in human A549 cells assessed as inhibition of 1.25 nM aldosterone-induced effect at 0.1 uM. It counts as functional, cell-based.

Experiment [8] in a line: Selectivity for human recombinant glucocorticoid receptor alpha over progesterone receptor.

What is called Ki is the dissociation constant of the complex between target and ligand, obtained from inhibition or displacement. One may read the EC50 as the concentration at which the effect is half-maximal. Regarding `Cc1cnc(NC(=O)C2(C)CC3c4ccccc4C2c2ccccc23)s1` (single isomer, unassigned; isomer A) [listing 1 of 2 here], the Ki on Glucocorticoid receptor [1] is 4.1 nM; at Progesterone receptor it was > 10000 nM; at Estrogen receptor it was > 5000 nM; on Androgen receptor, > 10000 nM. The EC50 at Glucocorticoid receptor [2] was determined as 345 nM.

Regarding `CC1(C(=O)Nc2nccs2)CC2c3ccccc3C1c1ccccc12` (configuration not stated), at Glucocorticoid receptor [1], the Ki is 2.9 nM. The EC50 on Glucocorticoid receptor [2] was 268 nM; on Glucocorticoid receptor [3], 30.7 nM; on Glucocorticoid receptor [4] it was > 10000 nM. Besides, the fold change (FC) in experiment [5] and in experiment [6] was > 1000 in each case.

In general, inhibition refers to the share of the control response that was lost under treatment. As to `Cc1cnc(NC(=O)C2(C)CC3c4ccccc4C2c2ccccc23)s1` (single isomer, unassigned; isomer A) [listing 2 of 2 here], the inhibition in experiment [7] was found to be 5%. In [8], the fold change (FC) is > 2500.

For `CC12CC(C)(C(=O)Nc3nccs3)C(c3ccccc31)c1ccccc12` (stereo in doubt; 17a), the Ki on Glucocorticoid receptor [1] was 1 nM; on Progesterone receptor, 31 nM; on Estrogen receptor, > 5000 nM; on Androgen receptor, 2900 nM. Further, the EC50 at Glucocorticoid receptor [2] came out at 5.3 nM; at Glucocorticoid receptor [3] it was 1.4 nM; at Glucocorticoid receptor [4], 117 nM.

Take `CC12CC(C)(C(=O)Nc3nncs3)C(c3ccccc31)c1ccccc12` (single isomer, unassigned; isomer A): the Ki on Glucocorticoid receptor [1] was 1.3 nM; at Progesterone receptor, 35 nM; at Estrogen receptor, > 5000 nM; at Androgen receptor it was 9300 nM. The figures for the EC50 on Glucocorticoid receptor [2], at Glucocorticoid receptor [3] and at Glucocorticoid receptor [4] were 11.4 nM, 8.3 nM and 111 nM, respectively.

(Values after ChEMBL document CHEMBL1138590, “Discovery of novel dihydro-9,10-ethano-anthracene carboxamides as glucocorticoid receptor modulators” (Bioorg Med Chem Lett, 2009).)
